The source made the active and inactive calls. No cut-off for these calls is given here.

The values below come from ChEMBL document CHEMBL4699430, “Continuous flow synthesis of lipophilic cations derived from benzoic acid as new cytotoxic chemical entities in human head and neck carcinoma cell lines” (RSC Med Chem, 2020).

Data set [1] has as its system CAL-27. Description: Induction of apoptosis in human CAL-27 cells at 2.5 uM incubated for 48 hrs by annexin-V FITC and PI staining based flow cytometric analysis. The format is functional, cell-based. Put shortly: (§1)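 Cells at 1 × 10^5 per mL exposed to 2.5 μM compound for 48 h at 37 °C in 5% CO2, with 10 μM staurosporine as positive control. Cells stained 5 min at room temperature with annexin V-FITC (488/530) and PI (488/575) in binding buffer; 10 000 events recorded by flow cytometry. Mean ± SD of at least three experiments; ANOVA with Bonferroni post-test.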

The subject of data set [2] is CAL-27. Description: Cytotoxicity against human CAL-27 cells assessed as reduction in cell viability measured after 48 hrs by MTT assay. The format is functional, cell-based. Particulars: CAL-27, 48 h. The method in brief: (§2)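 Cells seeded at 1 × 10^4 per well and left 24 h, then exposed to increasing concentrations for 24, 48 or 72 h. After two PBS washes, 0.5 mg/mL MTT applied for 2 h. Formazan dissolved in DMSO and absorbance read at 570 nm. IC50 taken from a variable-slope dose–response curve.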
A general note: Tetrazolium assays rely on reduction of a dye to a coloured formazan, in cell work by metabolically active cells.

The test system of data set [3] is HEp-2. Description: Cytotoxicity against human HEp-2 cells assessed as reduction in cell viability measured after 48 hrs by MTT assay. The class given is functional, cell-based. Particulars: HEp-2, 48 h. The method in brief:
as §2

Another data set concerns SCC-15. Description: Cytotoxicity against human SCC-15 cells assessed as reduction in cell viability measured after 48 hrs by MTT assay. The class given is functional, cell-based. Particulars: SCC-15, 48 h. Put shortly:
as §2

The nature of data set [4]: Cytotoxicity against human OKF-6/TERT cells assessed as reduction in cell viability measured after 48 hrs by MTT assay. The class given is cell-based. As to conditions: OKF6, 48 h. Put shortly: as §2
The nature of data set [5]: Selectivity index, ratio of IC50 for human OKF-6/TERT cells to IC50 for human CAL27 cells after 48 hrs by MTT assay. Particulars: OKF-6/TERT cells versus CAL27 cells, read-out: Ratio IC50. The format is toxicity. Put shortly:
(§3)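 Selectivity index at 48 h is the ratio of the OKF-6/TERT IC50 to the tumour-line IC50. Each IC50 comes from a sigmoidal, variable-slope dose–response curve of the MTT viability assay (1 × 10^4 cells per well, 48 h exposure, absorbance at 570 nm).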

Data set [6] can be described thus: Selectivity index, ratio of IC50 for human OKF-6/TERT cells to IC50 for human HEp-2 cells after 48 hrs by MTT assay. The format is toxicity. As to conditions: OKF-6/TERT cells versus HEp-2 cells. Put shortly:
as §3

Data set [7] is described as follows: Selectivity index, ratio of IC50 for human OKF-6/TERT cells to IC50 for human SCC-15 cells after 48 hrs by MTT assay. As to conditions: OKF-6/TERT cells versus SCC-15 cells. The format is toxicity. Put shortly: as §3
The subject of data set [8] is CAL-27. Description: Anticlonogenic activity against human CAL-27 cells assessed as reduction in colony formation incubated for 24 hrs followed supplementation with fresh medium without compound measured after 120 hrs by colony formation assay. The class given is functional, cell-based. Put shortly: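 Cal-27 cells, 1 × 10^3 per well, grown 24 h at 37 °C in 5% CO2, then exposed 24 h to a range of concentrations. Medium then replaced with compound-free medium and growth continued 120 h. Colonies stained 30 min with crystal violet (0.5% in methanol), photographed and counted. Three independent experiments; ANOVA with Bonferroni post-test.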

Data set [9] relates to CAL-27. Kind of data set: Induction of mitochondrial uncoupling in human CAL-27 cells assessed as oxygen consumption rate measured by Clark-type oxygen electrode method. As to conditions: Mitochondria, dose microM 10-50. Put shortly: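 Polarographic Clark-electrode assay on 5 × 10^6 trypsinised Cal-27 cells (cultured to 80% confluence). Cells held in 0.6 mL PBS, pH 7.4, at 25 °C with 8.3 mM L-glutamine. Respiration first inhibited with 2.5 μg/mL oligomycin, then compound added at increasing concentrations. OCR compared with full uncoupling by 0.133 μM CCCP.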

Data set [10] deals with HEp-2. Description: Induction of apoptosis in human Hep-2 cells at 2.5 uM incubated for 48 hrs by annexin-V FITC and PI staining based flow cytometric analysis. The class given is functional, cell-based. Put shortly: as §1
For orientation: Flow cytometry measures light scatter and fluorescence of single cells or particles in a stream.

Data set [11] concerns CAL-27. Kind of data set: Induction of apoptosis in human CAL-27 cells assessed as increase in caspase 3 activity at 2.5 to 5 uM incubated for 24 hrs by flow cytometry. The class given is functional, cell-based. Particulars: dose 2.5 µM. The method in brief:
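Cal-27 cells seeded at 5 × 10^5 per well and grown 24 h at 37 °C, then exposed to two concentrations for 24 h. Cells fixed and permeabilised 30 min at 4 °C in the dark, stained 30 min with PE anti-active caspase-3 antibody, and read by flow cytometry at 488 ex/617 em.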

Data set [12] deals with HEp-2. Kind of data set: Induction of mitochondrial membrane potential loss in human Hep-2 cells at 2.5 to 30 uM by flow cytometry. Particulars: dose microM 2.5-30.
In data set [13] the test system is CAL-27. Kind of data set: Induction of mitochondrial membrane potential loss in human CAL-27 cells at 2.5 to 30 uM by flow cytometry. Particulars: dose microM 2.5-30.
For data set [14], the system named is HEp-2. Kind of data set: Decrease in intracellular ATP levels in human Hep-2 cells at 10 to 50 uM incubated for 4 hrs by CellTiter-Glo luminescence assay. Particulars: dose microM 10-50, time 4.0 hrs. In general terms: Cellular ATP, detected with luciferase, serves as a proxy for viable cell number.
In data set [15] the test system is CAL-27. Kind of data set: Uncoupling of mitochondrial oxidative phosphorylation in human CAL-27 cells assessed as increase in oxygen consumption rate by Clark electrode based assay. Particulars: Mitochondria.
Data set [16] concerns CAL-27. Kind of data set: Decrease in intracellular ATP levels in human CAL-27 cells at 10 to 50 uM incubated for 4 hrs by CellTiter-Glo luminescent assay. Particulars: dose microM 10-50, time 4.0 hrs.

Usually IC50 stands for the concentration that gives 50% inhibition. `O=C(OCCCCCCCCCC[P+](c1ccccc1)(c1ccccc1)c1ccccc1)c1ccccc1O`: the result in the data set on CAL-27 [1], in the data set on HEp-2 [10], with CAL-27 [11], with HEp-2 [12], in the data set on CAL-27 [13] and in the data set on HEp-2 [14] was Active. Further, the outcome in the data set with CAL-27 [15] was Active. Moreover, the IC50 in the data set with CAL-27 [2] is 2.3 µM; in the data set on HEp-2 [3], 4.28 µM; with SCC-15, 3.2 µM; in data set [4], 12.7 µM. Besides, the selectivity ratio at 48 h amounted to 5.5 in data set [5], 3 in [6] (read-out: Ratio IC50) and 4 in [7] (read-out: Ratio IC50). Moreover, the Activity result in the data set with CAL-27 [8] and in the data set with CAL-27 [9] was “Dose-dependent effect” each time.

For `O=C(OCCCCCCCCCC[P+](c1ccccc1)(c1ccccc1)c1ccccc1)c1cc(O)ccc1O`, the result with CAL-27 [1], in the data set with HEp-2 [10], in the data set on CAL-27 [11], in the data set on HEp-2 [12], in the data set on CAL-27 [13] and with CAL-27 [16] was Active. Besides, the outcome in the data set on HEp-2 [14] was Active. In addition, the IC50 amounted to 2.2 µM with CAL-27 [2], 5.66 µM in the data set with HEp-2 [3], 2.7 µM in the data set on SCC-15 and 13.2 µM in data set [4]. Further, the selectivity ratio at 48 h in data set [5] turned out to be 6; in data set [6] (read-out: Ratio IC50) it was 2.3; in [7] (read-out: Ratio IC50), 4.9. Further, the Activity entry with CAL-27 [8] and in the data set on CAL-27 [9] was “Dose-dependent effect” in each case.

As to `O=C(OCCCCCCCCCC[P+](c1ccccc1)(c1ccccc1)c1ccccc1)c1cc(O)c(O)c(O)c1`, the result with CAL-27 [1], with HEp-2 [10], with CAL-27 [11], in the data set with HEp-2 [12], with CAL-27 [13] and in the data set on HEp-2 [14] was Active. In addition, the result with CAL-27 [15] was Active. Also, the IC50 in the data set with CAL-27 [2] came to 3.4 µM; in the data set on HEp-2 [3] it was 12.5 µM; in the data set with SCC-15 it was 3 µM; in [4], 13.1 µM. Moreover, the selectivity ratio at 48 h in data set [5] is 3.8; in data set [6] (read-out: Ratio IC50), 1; in [7] (read-out: Ratio IC50), 4.4. Besides, the Activity entry with CAL-27 [8] and in the data set with CAL-27 [9] was “Dose-dependent effect” in each case.

In the case of `O=C(OCCCCCCCCCC[P+](c1ccccc1)(c1ccccc1)c1ccccc1)c1cccc(O)c1O`, the outcome in the data set on CAL-27 [1], in the data set with HEp-2 [10], in the data set on CAL-27 [11], in the data set with HEp-2 [12], with CAL-27 [13] and with CAL-27 [16] was Active. Also, the result with HEp-2 [14] was Active. Also, the 50% inhibitory concentration (IC50) was 1.6 µM in the data set with CAL-27 [2], 8.28 µM in the data set with HEp-2 [3], 2.9 µM in the data set with SCC-15 and 7.5 µM in [4]. Further, the selectivity ratio at 48 h in data set [5] was 4.7; in [6] it was 2.3; in data set [7], 4.9. Besides, the Activity entry in the data set with CAL-27 [8] and with CAL-27 [9] was “Dose-dependent effect” in each case.
